Apaf1 inhib = inhibitors of human Apaf-1 apoptosome | AID 489030 | inhibition, % at 20 µM | O14727 | 330,000 tested, 0.71% active | reconstituted apoptosome caspase-3 activity, DEVD-Rh110 fluorescence; active = inhibition of at least 40% at 20 µM;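 also: plate controls were DMSO wells for no effect and DEVD-CHO caspase inhibitor wells for full effect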
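Material: cell-free apoptosome with Apaf-1, procaspase-3 and caspase-9; Buffer or medium: Hepes pH 7.5 with detergent and BSA; Reagent: cytochrome c trigger plus (Z-DEVD)2-Rh110 caspase-3 substrate; Times: compound with Apaf-1, dATP, procaspase-3 30 min, then 50 min reaction, room temperature; Technique: Rh110 fluorescence intensity.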
PAD4 inh = inhibitors of human PAD4; Q9UM07; recombinant PAD4, RCA probe fluorescence polarization; inhibition, % at 6.36 µM; 330,000 tested, 0.41% active; AID 485272;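 active = percent inhibition above a cutoff equal to the mean of all tested compounds plus 3 SD, cut at about 15% in these data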;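 also: 0% = PAD4 with RCA probe and DMSO and 100% = probe without PAD4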
TDP2 absorb = blocks human TDP2 phosphodiesterase activity. 370,000 tested, 0.34% active. recombinant TDP2, T5PNP hydrolysis, p-nitrophenol absorbance 415 nm. AID 720702. inhibition, % at 12.8 µM. O95551;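 active = inhibition above the mean of all tested compounds plus 3 SD, set per campaign, cut at about 25% in these data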;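 also: 0% = DMSO with enzyme and 100% = buffer with substrate but no TDP2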
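Read-out basis: percent inhibition. System: recombinant human TDP2. Buffer or medium: Mg2+-containing Tris-HCl buffer, pH 7.5. Repeats: single replicate. Timing: reaction 2 h, 37 °C. Benchmarks: high control without enzyme, low control DMSO plus TDP2. Probe or stimulus: 5 mM T5PNP. Doses: 12.8 µM only. Measured by: epi absorbance of p-nitrophenol freed from T5PNP by hydrolysis.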
SIAE inh = human SIAE inhibition, primary screen; SIAE FP-Rh probe binding, fluorescence polarization; inhibition, % at 9.66 µM; 370,000 tested, 0.69% active; AID 1053197;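 active = inhibition above a cutoff: mean of compounds within the control limits plus 3 SD of those, cut at about 17% in these data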;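 also: 0% = plate median of compound wells and 100% = probe without SIAE protein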
Target sequence (Q9HAT2 whole entry, looked up): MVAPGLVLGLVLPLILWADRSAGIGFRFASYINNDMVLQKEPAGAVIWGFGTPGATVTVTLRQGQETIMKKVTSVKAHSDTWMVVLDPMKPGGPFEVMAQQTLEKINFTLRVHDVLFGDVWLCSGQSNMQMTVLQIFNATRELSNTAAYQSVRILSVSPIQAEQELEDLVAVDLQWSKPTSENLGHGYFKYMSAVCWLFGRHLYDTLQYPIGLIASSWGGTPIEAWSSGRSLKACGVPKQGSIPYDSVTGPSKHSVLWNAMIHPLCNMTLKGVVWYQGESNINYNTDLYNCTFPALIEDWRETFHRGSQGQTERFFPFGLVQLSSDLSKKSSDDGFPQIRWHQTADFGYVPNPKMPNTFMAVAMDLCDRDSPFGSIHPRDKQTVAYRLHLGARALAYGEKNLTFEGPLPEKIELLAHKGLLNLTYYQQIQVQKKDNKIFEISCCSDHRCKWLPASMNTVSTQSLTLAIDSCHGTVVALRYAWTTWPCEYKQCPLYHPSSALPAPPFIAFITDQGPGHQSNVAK
GSTO1 counter = counter-screen for RBBP9 inhibitors: inhibitors of human GSTO1; P78417; recombinant GSTO1, activity-based probe fluorescence polarization; inhibition, % at 5.96 µM; 300,000 tested, 1.1% active;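 active = inhibition above the campaign mean inhibition plus 3 SD, cut at about 35% in these data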;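 also: 0% = GSTO1-1 with DMSO and 100% = wells lacking GSTO1-1 enzyme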
Target sequence (P78417 whole entry, looked up): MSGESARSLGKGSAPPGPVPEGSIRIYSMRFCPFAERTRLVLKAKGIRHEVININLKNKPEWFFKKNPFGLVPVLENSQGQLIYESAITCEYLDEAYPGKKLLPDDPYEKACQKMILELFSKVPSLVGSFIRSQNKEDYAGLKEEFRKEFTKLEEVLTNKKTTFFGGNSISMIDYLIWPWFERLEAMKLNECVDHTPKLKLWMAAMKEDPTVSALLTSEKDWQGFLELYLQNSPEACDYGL
TCR-CD3 inh = inhibitors of human TCR-CD3 interaction | 360,000 tested, 0.37% active | inhibition, % at 9.4 µM | TAMRA-labeled TCR probe fluorescence, biochemical | AID 651800; in the data active = inhibition above about 19%;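 also: recombinant mutant TCR 2C K166C tagged with TAMRA read by polarization; 0% = receptor in buffer alone and 100% = receptor with positive control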
GSTO1 confirm = GSTO1 (human) inhibition, confirmation. recombinant GSTO1, probe fluorescence polarization. shares compounds with GSTO1 counter. AID 2176. 2,400 tested, 54% active. inhibition, % at 5.96 µM;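 active = inhibition above the primary screen's cutoff, its mean inhibition plus 3 SD, cut at about 35% in these data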;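 also: loss of polarization as inhibitors block binding of rhodamine sulfonate ester activity probe; 0% = GSTO1 with DMSO and 100% = wells lacking GSTO1 enzyme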
GSTO1 recomb ABPP = inhibitors of recombinant human GSTO1 | shares compounds with GSTO1 counter | gel ABPP SE-Rh probe fluorescence | inhibition, % at 1 µM | 130 tested, 30% active;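 active = inhibition of the enzyme GSTO1 above about 75%, limit read from the data; inactive = inhibition below that limit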
* marks the source's active call; other numbers are inactive results; . = not tested or not shown. Hits are enriched below; roughly 2.4% of the tested compounds scored in any of these assays.

SMILES | Apaf1 inhib | PAD4 inh | TDP2 absorb | SIAE inh | GSTO1 counter | TCR-CD3 inh | GSTO1 confirm | others
COc1ccc2nc(N(CCN(C)C)C(=O)c3ccc(C(=O)c4ccccc4)cc3)sc2c1 | 17.1 | 0.1 | -1.2 | -5.2 | -5.2 | -6.3 | .
COc1cc(CNc2ccc3[nH]c(=O)[nH]c3c2)ccc1OCc1ccccc1F | 2.8 | -0.2 | -3.5 | 2.8 | -2.5 | -6.4 | .
O=C(N/N=C/c1cccc(F)c1)c1cc(-c2ccco2)nc2ccccc12 | 30.2 | 1.1 | 3.6 | 4.4 | 40.6* | 13.4 | 24.5
O=C(O)C1=NN(c2ccccc2)C(=O)C1 | -7.1 | -1.2 | 10.4 | 5.1 | 48.2* | 1.8 | 11.0
CN(C)c1ccc(NS(=O)(=O)c2ccc(-c3csnn3)cc2)cc1 | -3.6 | 4.5 | -15.3 | 10.5 | 39.1* | 0.1 | 30.3
CCN(CC)C(C)C(=O)Nc1c2c(cc3c1CCC3)CCC2 (stereo not drawn) | 11.8 | -3.6 | -7.9 | 5.3 | -0.2 | -2.2 | .
CCCCCn1c(=O)c2ccccc2n2c(CCl)nnc12 | 12.9 | -0.5 | 7.3 | -1.0 | 83.9* | -5.7 | 95.0* | GSTO1 recomb ABPP=63.0
Oc1ccc(C(=S)N2CCCC2)cc1 | -1.9 | -0.2 | 12.6 | -2.2 | 2.0 | -2.2 | .
Cc1ccc(C(NC(=O)N2CCOCC2)C(Cl)Cl)cc1F (stereo not drawn) | -6.3 | -5.3 | -0.5 | -2.7 | 1.3 | 3.8 | .
CCOc1ccc(-c2csc(/C(C#N)=C\c3ccc(O)c([N+](=O)[O-])c3)n2)cc1 | 14.6 | -1.0 | 5.1 | 2.9 | 43.1* | -4.5 | 53.9*
O=C(NNC(=O)c1ccccc1O)c1ccc(NS(=O)(=O)c2ccc(F)cc2)cc1 | 2.7 | -1.9 | -4.8 | 3.3 | 47.5* | 15.1 | -0.7
CC(C(=O)OCC(=O)Nc1cccc(S(=O)(=O)N2CCOCC2)c1)N1C(=O)c2ccccc2C1=O (stereo not drawn) | 1.6 | 1.9 | 0.6 | -7.4 | 39.0* | 7.0 | 23.6
CN(C)Cc1cc(O)c(CN(C)C)cc1O | 65.3* | -9.6 | 13.8 | 8.2 | 53.2* | 1.7 | 10.7
COc1cc2c(C#N)c(N3CCN(C)CC3)nc(N)c2c(N)n1 | 18.7 | -7.1 | 11.8 | -3.3 | 23.6 | -5.8 | .
O=S(=O)(c1ccccc1)N(CC1CO1)c1cc(Cl)ccc1Cl (stereo not drawn) | 3.2 | 1.4 | -13.9 | -0.1 | 92.1* | -0.5 | 94.0* | GSTO1 recomb ABPP=51.0
O=C(Cc1ccc2c(c1)OCCO2)c1c(O)cc(O)cc1O | -7.4 | -5.0 | 11.4 | -0.2 | 51.5* | 2.7 | 34.8
CC1Sc2ccc(S(=O)(=O)N3CCC(C(=O)N(C)Cc4ccccc4)CC3)cc2NC1=O (stereo not drawn) | 13.3 | -2.5 | -14.5 | -0.8 | -1.1 | 1.3 | .
Cc1nc(C)c(-c2csc(N)n2)s1 | -6.6 | -2.6 | 7.0 | 2.8 | 39.3* | 4.8 | 8.7
CCOc1ccc(NC(=O)CN(C)C(=O)c2cc(S(=O)(=O)N(C)C)ccc2N2CCCC2)cc1OCC | 7.9 | -0.9 | -12.8 | 3.3 | -1.5 | -0.2 | .
O=C(NC1CC1)C1=C[C@@H](c2ccc(C(F)(F)F)cc2)C[C@@H](OCCCCO)O1 | 3.0 | -2.6 | 3.3 | -8.6 | 2.9 | -0.7 | .
O=[N+]([O-])c1ccccc1N(CC1CO1)S(=O)(=O)c1ccccc1 (stereo not drawn) | -1.0 | -1.3 | 7.2 | 2.5 | 81.4* | 6.5 | 94.0* | GSTO1 recomb ABPP=12.0
Cc1cc(NC(=O)Cc2cccs2)no1 | 12.0 | -18.7 | 4.3 | 0.7 | 44.5* | 2.8 | 20.5
Cc1ccc(NC(=O)CC(N)=S)cc1 | -12.6 | 4.8 | -2.4 | -1.8 | 56.1* | 8.4 | 26.9
COc1cc2c(cc1OC)C(C1C(=O)CCCC1=O)N(C(=O)CCl)CC2 (stereo not drawn) | -3.2 | -4.3 | 1.5 | -5.5 | 27.6 | 7.6 | .
O=C(CCl)Nc1cccc(S(=O)(=O)NC2=NCCC2)c1 | -9.4 | -1.6 | -18.7 | -5.3 | 98.5* | 4.9 | 98.7*
SMILES | Apaf1 inhib | PAD4 inh | TDP2 absorb | SIAE inh | GSTO1 counter | TCR-CD3 inh | GSTO1 confirm | others
COc1cccc(-c2nn(-c3ccccc3)cc2CN(C)Cc2c(C)nc3ccccn23)c1 | 15.6 | 1.6 | 13.2 | -3.3 | 6.5 | -0.8 | .
O=C(c1ccco1)N1CCN(Cc2cc(=O)c(OCc3ccccc3Cl)co2)CC1 | -3.7 | 3.0 | 8.7 | 11.7 | 4.5 | -0.2 | .
c1nc2sc3c(c2c2nnnn12)CCC3 | 0.5 | -4.0 | 2.1 | 2.4 | -40.9 | -0.7 | .
O=C(CCCCn1c(=O)c2ccccc2n(CC(=O)NC2CCCC2)c1=O)NC1CCCC1 | 0.2 | 4.2 | 8.1 | -1.1 | 1.6 | -7.8 | .
COC(=O)[C@H](C)NC(=O)N1CCC(Cc2ccccc2)CC1 | -1.8 | 4.5 | 9.9 | -8.2 | -5.5 | -7.5 | .
CCCCCCCCS(=O)CCC(=O)O (stereo not drawn) | -3.1 | -1.7 | -5.8 | 0.7 | 2.7 | 1.3 | .
CCn1c(C)nc2cc(C(=O)NNS(=O)(=O)c3c(C)c(C)cc(C)c3C)ccc21 | 1.9 | -5.6 | -6.4 | 4.1 | 1.7 | 4.5 | .
O=C(CCc1nc(-c2cccs2)no1)NCc1ccc(F)cc1Cl | 1.6 | -0.3 | -6.7 | 6.0 | 11.1 | -4.0 | .
CCCOC(=O)CSC1=C(C#N)C(c2ccccc2OCC)C(C#N)C(=O)N1 (stereo not drawn) | 4.8 | 1.5 | -3.3 | 7.9 | 71.3* | -0.6 | 0.4
CCOC(=O)c1sc(N2N=C(C)/C(=C\c3ccc(OCC(=O)OC)cc3)C2=O)nc1C | 20.5 | -10.8 | 2.9 | -9.1 | 38.7* | -2.3 | 13.3
Cc1ccc(-n2cnc3sc(C)c(C)c3c2=O)cc1 | -1.6 | 0.5 | -15.2 | -1.8 | -3.5 | 0.0 | .
Cc1cc(C)n(Cc2ccc(Cl)nc2)n1 | 5.1 | 3.2 | 16.5 | 8.6 | 5.3 | 2.9 | .
O=C1CCCC2=C1C(c1ccco1)Nc1ccc3ccccc3c12 (stereo not drawn) | 14.9 | -0.3 | -9.7 | 3.8 | 38.0* | 10.9 | 14.6
CN1CCc2cccc3c2C1Cc1ccc(O)c(O)c1-3 (stereo not drawn) | 49.6* | -1.9 | 1.7 | 5.7 | 93.1* | 7.0 | 9.4
Cc1ccccc1NC(=O)C(Cl)=C(Cl)Cl | 4.9 | 1.9 | 13.1 | 1.6 | 43.8* | -4.8 | 24.2
COc1ccc(N2C(=O)C3C(C2=O)C(C(=O)c2ccc(Cl)cc2)N2CCCC32)cc1 (stereo not drawn) | -10.0 | -6.9 | -4.4 | -2.4 | -9.0 | -9.1 | .
O=C1NN(c2ccccc2)C(=O)/C1=C/c1cccs1 | -3.9 | -1.2 | 3.5 | -0.7 | 63.0* | -2.2 | 11.5
ClCc1csc(-c2ccc(Cl)cc2)n1 | 4.7 | -1.2 | 2.7 | -11.1 | 90.8* | -4.0 | 101.1* | GSTO1 recomb ABPP=62.0
Cc1c(Cc2ccccc2)c(=O)oc2cc(OCc3nn[nH]n3)ccc12 | 8.1 | 1.9 | 2.8 | -6.0 | -16.8 | 0.7 | .

Screening results: PubChem BioAssay, several laboratories
